Data reported in ChEMBL document CHEMBL1126903.

How the values were obtained:
[1] = The pKa value was measured at 31-P chemical shift changes due to protonation
[2] = The pKa value was measured at 15-N chemical shift changes due to protonation
Outline: (§1)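 Chemical shift recorded at 4 °C across a pH series. Sample pH was read in an ice-water bath (0-4 °C) before and after each NMR run and the two readings averaged, with no correction for deuterium or temperature. The meter was calibrated at 20 °C. pKa came from fitting single- or double-ionization titration equations to shift versus pH, with error estimated at about 0.05 pH units.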

[3] = The pKa value was measured at 17-O chemical shift changes due to protonation
[4] = The pKa value was measured at N15 chemical shift changes due to protonation; outline: as §1

Row | SMILES | pKa [1] | pKa [2] | pKa [3] | pKa [4]
1 | NP(N)(=O)O | 5.4 | 5.4 | – | –
2 | NP(=O)(O)O | 3 | 2.8 | – | –
3 | O=P(O)(O)NP(=O)(O)O | 10.3 | – | 10.4 | –
4 | c1c[nH]cn1 | – | – | – | 7
5 | Nc1ncnc2c1ncn2[C@@H]1O[C@H](COP(=O)(O)OP(=O)(O)OP(=O)(O)O)[C@@H](O)[C@H]1O | 6.6 | – | – | –
6 | CCOP(=O)(NP(=O)(OCC)OCC)OCC | 3.8 | – | 4.2 | –
7 | N[C@@H](Cc1c[nH]cn1)C(=O)O | – | – | – | 6.2
